This note sets out measurements from ChEMBL document CHEMBL1151981, “Bioactive pyridine-N-oxide disulfides from Allium stipitatum” (J Nat Prod, 2009).

Values after ≈ are worked out from the molar mass of the structure shown. Active and inactive are the calls of the source. The rule behind the calls is not given here.

In assay [1] the test system is Mycobacterium tuberculosis. As to the kind of experiment: Effect on trxC RNA expression in Mycobacterium tuberculosis H37Rv ATCC 27294 at 2 to 10 ug/ml after 6 hrs by microarray analysis. The format is functional, organism-based. The procedure, abridged:
(§1)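 H37Rv grown in 7H9 with 0.2% glycerol, 0.5% BSA fraction V, 0.05% Tween 80, 0.08% NaCl and 0.2% glucose to OD650 0.3. Treated with 2, 5 or 10 µg/mL compound, or matching DMSO, for 6 h. RNA isolated, labelled cDNA hybridised to microarrays. Predictive genes found by class prediction analysis.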

Assay [2] concerns Mycobacterium tuberculosis. The experiment in a line: Upregulation of Rv3463 RNA expression in Mycobacterium tuberculosis H37Rv ATCC 27294 at 2 to 10 ug/ml after 6 hrs by microarray analysis. The format is functional, organism-based. The procedure, abridged: as §1
Assay [3] concerns Mycobacterium tuberculosis. The experiment in a line: Upregulation of sigH RNA expression in Mycobacterium tuberculosis H37Rv ATCC 27294 at 2 to 10 ug/ml after 6 hrs by microarray analysis. It counts as functional, organism-based. The method in brief: as §1
Assay [4] deals with Mycobacterium tuberculosis. As to the kind of experiment: Upregulation of Rv1334 RNA expression in Mycobacterium tuberculosis H37Rv ATCC 27294 at 2 to 10 ug/ml after 6 hrs by microarray analysis. The format is functional, organism-based. The procedure, abridged:
as §1

Assay [5] concerns Mycobacterium tuberculosis. As to the kind of experiment: Effect on trxB2 RNA expression in Mycobacterium tuberculosis H37Rv ATCC 27294 at 2 to 10 ug/ml after 6 hrs by microarray analysis. The format is functional, organism-based. The method in brief: as §1
In assay [6] the test system is Mycobacterium tuberculosis. The experiment in a line: Upregulation of Rv0331 RNA expression in Mycobacterium tuberculosis H37Rv ATCC 27294 at 2 to 10 ug/ml after 6 hrs by microarray analysis. It counts as functional, organism-based. The procedure, abridged: as §1
Assay [7] relates to Mycobacterium tuberculosis. The experiment in a line: Upregulation of hsp RNA expression in Mycobacterium tuberculosis H37Rv ATCC 27294 at 2 to 10 ug/ml after 6 hrs by microarray analysis. It counts as functional, organism-based. The procedure, abridged:
as §1

Assay [8] has as its system Mycobacterium tuberculosis. The experiment in a line: Upregulation of Rv3054c RNA expression in Mycobacterium tuberculosis H37Rv ATCC 27294 at 2 to 10 ug/ml after 6 hrs by microarray analysis. The format is functional, organism-based. The procedure, abridged: as §1
The subject of assay [9] is Mycobacterium tuberculosis. The experiment in a line: Upregulation of clpB RNA expression in Mycobacterium tuberculosis H37Rv ATCC 27294 at 2 to 10 ug/ml after 6 hrs by microarray analysis. It counts as functional, organism-based. The procedure, abridged:
as §1

Assay [10] deals with Mycobacterium tuberculosis. The experiment in a line: Upregulation of dnaK RNA expression in Mycobacterium tuberculosis H37Rv ATCC 27294 at 2 to 10 ug/ml after 6 hrs by microarray analysis. It counts as functional, organism-based. The method in brief: as §1
In assay [11] the test system is Mycobacterium tuberculosis. The experiment in a line: Upregulation of Rv1335 RNA expression in Mycobacterium tuberculosis H37Rv ATCC 27294 at 2 to 10 ug/ml after 6 hrs by microarray analysis. The format is functional, organism-based. The method in brief:
as §1

Assay [12] has as its system Mycobacterium tuberculosis. As to the kind of experiment: Upregulation of dnaJ RNA expression in Mycobacterium tuberculosis H37Rv ATCC 27294 at 2 to 10 ug/ml after 6 hrs by microarray analysis. The format is functional, organism-based. The procedure, abridged:
as §1

For the next assay, the system named is Mycolicibacterium phlei. As to the kind of experiment: Antibacterial activity against Mycobacterium phlei after 72 hrs. The format is functional. The procedure, abridged:
(§2)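 Fast-growing mycobacteria obtained from NCTC; cultures grown on Columbia blood agar with 7% defibrinated horse blood at 37 °C for 72 h before MIC determination. Ethambutol and isoniazid served as positive controls.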

Assay [13] concerns Mycolicibacterium smegmatis. The experiment in a line: Antibacterial activity against Mycobacterium smegmatis after 72 hrs. It counts as functional. The method in brief: as §2
The test system of assay [14] is Staphylococcus aureus. The experiment in a line: Antibacterial activity against tetracycline-effluxing Staphylococcus aureus XU212 after 72 hrs. The format is functional. Conditions: XU212, 72 h. The procedure, abridged: (§3)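 S. aureus strains tested in a MIC assay; norfloxacin and oxacillin used as positive controls.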
The subject of assay [15] is Mycolicibacterium fortuitum. The experiment in a line: Antibacterial activity against Mycobacterium fortuitum after 72 hrs. The format is functional. The method in brief: as §2
For assay [16], the system named is Staphylococcus aureus. As to the kind of experiment: Antibacterial activity against Staphylococcus aureus SA1199B overexpressing NorA efflux pump after 72 hrs. The format is functional.
In assay [17] the test system is Staphylococcus aureus. The experiment in a line: Antibacterial activity against Staphylococcus aureus EMRSA15 after 72 hrs. The format is functional. The following applies: EMRSA15, 72 h. The method in brief: as §3
Assay [18] relates to Mycobacterium tuberculosis. The experiment in a line: Antibacterial activity against Mycobacterium tuberculosis infected in GKO C57BL/6 mouse assessed as bacterial number in lung at 25 mg/kg/day administered 14 days postinfection via oral gavage for nine consecutive days measured on day 24 postinfection. The format is functional. The procedure, abridged: (§4)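 Female GKO C57BL/6 mice, 8–10 weeks old, infected by low-dose aerosol with M. tuberculosis Erdman (50–100 CFU uptake confirmed day 1). Daily oral gavage in 0.5% methyl cellulose from day 14 for nine consecutive days; isoniazid given at 25 mg/kg/day. Five mice per group, with untreated and pretreatment controls. Lung and spleen CFU log-transformed; one-way ANOVA with Tukey test.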

Assay [19] relates to Mycobacterium tuberculosis. The experiment in a line: Antibacterial activity against Mycobacterium tuberculosis infected in GKO C57BL/6 mouse assessed as bacterial number in spleen at 25 mg/kg/day administered 14 days postinfection via oral gavage for nine consecutive days measured on day 24 postinfection. It counts as functional. The procedure, abridged: as §4
Another assay concerns A549. As to the kind of experiment: Cytotoxicity against human A549 cells after 96 hrs by sulforhodamine B assay. It counts as functional, cell-based. The following applies: A549, 96 h. The method in brief: (§5)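 SRB assay. Cells seeded at 4000/well in DMEM and allowed to attach overnight at 37 °C, 5% CO2. Exposed in quadruplicate to freshly made compound, 0.1–25 µM, for 96 h. Fixed with ice-cold 10% TCA for 30 min, stained with 0.4% SRB in 1% acetic acid for 15 min. Absorbance read at 540 nm as % of untreated control; IC50 derived from means.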
In general terms: The SRB assay estimates cell density from bound dye.

The test system of another assay is MCF7. The experiment in a line: Cytotoxicity against human MCF7 cells after 96 hrs by sulforhodamine B assay. The format is functional, cell-based. Conditions: MCF7, 96 h. The method in brief:
as §5

The nature of assay [20]: Cytotoxicity against human WI38 cells after 96 hrs by sulforhodamine B assay. It counts as cell-based. The following applies: WI-38, 96 h. The method in brief:
as §5

The test system of assay [21] is Mycolicibacterium smegmatis. The experiment in a line: Antibacterial activity against Mycobacterium smegmatis mc2 2700 after 72 hrs. The following applies: mc2 2700, 72 h. It counts as functional.
The subject of assay [22] is Mycobacterium tuberculosis. The experiment in a line: Antibacterial activity against Mycobacterium tuberculosis H37Rv ATCC 27294 assessed as decrease in viable bacterial counts at 0.01 to 5 ug/ml after 14 days by spot-culture growth inhibition assay. It counts as functional, organism-based. The method in brief: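 Mid-exponential cultures (BCG rotated in 7H9/ADC/Tween 80; H37Rv standing in 7H9/OADC/Tween 80) diluted to 10³ cells/mL. 5 µL spotted onto 7H10 agar with 10% OADC containing compound at 0.01, 0.1, 0.5, 1 and 5 µg/mL. Incubated at 37 °C for 14 days. MIC taken as lowest concentration with no growth; no-compound well as growth control.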

As for `CC1=CC(=O)c2ccccc2C1=O`, the result in assay [1], in [2], in assay [3], in [4], in assay [5] and in assay [6] was Active. Besides, the result in assay [7], in [8], in assay [9], in assay [10], in assay [11] and in [12] was Active.
One may read the MIC as the least concentration at which growth counts as inhibited. On to `CSSc1ccccn1`, for which the MIC against Mycolicibacterium phlei is 16 µg/mL (≈ 102 µM); in [13] it was 8 µg/mL (≈ 50.9 µM); in the assay on Staphylococcus aureus [14], 4 µg/mL (≈ 25.4 µM); in assay [15] it was 8 µg/mL (≈ 50.9 µM); in the assay with Staphylococcus aureus [16], 2 µg/mL (≈ 12.7 µM); against Staphylococcus aureus [17], 2 µg/mL (≈ 12.7 µM).
As to `[O-][n+]1ccccc1SSc1cccc[n+]1[O-]` [DIPYRITHIONE], the MIC came to 16 µg/mL (≈ 63.4 µM) against Mycolicibacterium phlei; 16 µg/mL (≈ 63.4 µM) in assay [13]; 1 µg/mL (≈ 3.96 µM) against Staphylococcus aureus [14]; 16 µg/mL (≈ 63.4 µM) in assay [15]; 1 µg/mL (≈ 3.96 µM) against Staphylococcus aureus [16]; 0.5 µg/mL (≈ 1.98 µM) with Staphylococcus aureus [17].
Take `NNC(=O)c1ccncc1` [ISONIAZID]: the MIC in the assay on Mycolicibacterium phlei is 128 µg/mL (≈ 933 µM); in assay [13] it was 0.25 µg/mL (≈ 1.82 µM); in [15] it was 0.25 µg/mL (≈ 1.82 µM). Moreover, the log10cfu in assay [18] stood at 5.33; in [19], 2.16.
In the case of `CSSc1ccc2ccccc2n1`, the MIC in the assay on Mycolicibacterium phlei stood at 8 µg/mL (≈ 38.6 µM); in assay [13], 8 µg/mL (≈ 38.6 µM); against Staphylococcus aureus [14], 4 µg/mL (≈ 19.3 µM); in assay [15] it was 4 µg/mL (≈ 19.3 µM); in the assay on Staphylococcus aureus [16] it was 4 µg/mL (≈ 19.3 µM); in the assay with Staphylococcus aureus [17] it was 4 µg/mL (≈ 19.3 µM).
For `CSSc1ncccn1`, the MIC is 16 µg/mL (≈ 101 µM) with Mycolicibacterium phlei; 8 µg/mL (≈ 50.6 µM) in [13]; 4 µg/mL (≈ 25.3 µM) in the assay with Staphylococcus aureus [14]; 8 µg/mL (≈ 50.6 µM) in [15]; 2 µg/mL (≈ 12.6 µM) with Staphylococcus aureus [16]; 2 µg/mL (≈ 12.6 µM) against Staphylococcus aureus [17].
As usually defined, the IC50 is the concentration that gives 50% inhibition. A higher IC50 goes with weaker potency. In the case of `CSCSSc1cccc[n+]1[O-]`, the MIC against Mycolicibacterium phlei stood at 2 µg/mL (≈ 9.12 µM); in assay [13], 4 µg/mL (≈ 18.2 µM); in the assay on Staphylococcus aureus [14], 1 µg/mL (≈ 4.56 µM); in assay [15], 8 µg/mL (≈ 36.5 µM); in assay [21] it was 4 µg/mL (≈ 18.2 µM); in the assay with Staphylococcus aureus [16], 1 µg/mL (≈ 4.56 µM). Besides, the MIC against Staphylococcus aureus [17] was 0.5 µg/mL (≈ 2.28 µM). In addition, the IC50 with A549 is 780 nM; with MCF7, 390 nM; in [20], 890 nM. Also, the outcome in assay [22] was Active.
With `CC[C@@H](CO)NCCN[C@@H](CC)CO` [ETHAMBUTOL], the MIC with Mycolicibacterium phlei was 2 µg/mL (≈ 9.79 µM); in assay [13], 32 µg/mL (≈ 157 µM); in assay [15] it was 2 µg/mL (≈ 9.79 µM).
Take `CSSc1ccccc1`: the MIC against Mycolicibacterium phlei is over 128 µg/mL; in [13] it was 64 µg/mL (≈ 410 µM); against Staphylococcus aureus [14], over 128 µg/mL; in assay [15] it was over 128 µg/mL; in the assay with Staphylococcus aureus [16] it was 128 µg/mL (≈ 819 µM); in the assay with Staphylococcus aureus [17], over 128 µg/mL.
Take `CCn1cc(C(=O)O)c(=O)c2cc(F)c(N3CCNCC3)cc21` [NORFLOXACIN]: the MIC was found to be 16 µg/mL (≈ 50.1 µM) against Staphylococcus aureus [14], 32 µg/mL (≈ 100 µM) in the assay on Staphylococcus aureus [16] and 0.5 µg/mL (≈ 1.57 µM) in the assay with Staphylococcus aureus [17].
As to `CSSc1cccs1`, the MIC against Mycolicibacterium phlei was over 128 µg/mL; in assay [13] it was 64 µg/mL (≈ 394 µM); in the assay with Staphylococcus aureus [14], over 128 µg/mL; in assay [15], over 128 µg/mL; in the assay with Staphylococcus aureus [16] it was 128 µg/mL (≈ 789 µM); against Staphylococcus aureus [17], over 128 µg/mL.
For the molecule `Cc1onc(-c2ccccc2)c1C(=O)N[C@@H]1C(=O)N2[C@@H]1SC(C)(C)[C@@H]2C(=O)O` [OXACILLIN], the MIC against Staphylococcus aureus [14] was 128 µg/mL (≈ 319 µM); against Staphylococcus aureus [16], 0.25 µg/mL (≈ 0.623 µM); in the assay with Staphylococcus aureus [17], 32 µg/mL (≈ 79.7 µM).
For the molecule `Oc1cccc2cccnc12`, the result in assay [1], in assay [2], in [3], in assay [4], in assay [5] and in [6] was Active. Moreover, the outcome in assay [7], in [8], in assay [9], in assay [10], in assay [11] and in assay [12] was Active.
